Experimental findings from ChEMBL document CHEMBL3098002, “Cassaine diterpene alkaloids from Erythrophleum fordii and their anti-angiogenic effect” (Bioorg Med Chem Lett, 2014) are described below.

Active and inactive are the calls of the source. No cut-off for these calls is given here.

In data set [1] the test system is HUVEC. In words: Antiangiogenic activity against HUVEC assessed as inhibition of capillary-like tube formation at 3 ug/ml after 15 hrs by Matrigel assay relative to control. The data set is classed as functional. To be noted: Homo sapiens. Summed up:
(§1)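 HUVECs were grown in M199 with 20% FBS, 1% penicillin/streptomycin, 0.01% heparin and ECGS on 0.2% gelatin-coated plates at 37 °C in 5% CO2. For the assay, 1 × 10^4 cells were suspended in medium containing compound and added onto polymerized Matrigel at 37 °C. Cultures were photographed at ×100 and tubes counted. Values were normalized to solvent controls (100%), n = 3, mean ± SD.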

In data set [2] the test system is HUVEC. In words: Cytotoxicity against HUVEC assessed as cell viability at 3 to 30 ug/ml after 48 hrs by MTT assay. The data set is classed as cell-based. Conditions: human. A digest of the protocol: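 HUVECs were grown on gelatin-coated plates to 80% confluency, then treated for 48 h alongside a 0.1% DMSO control. MTT was added to a final 0.05% for 3 h at 37 °C. Formazan was dissolved in DMSO and read at 570 nm against 630 nm reference. Viability was expressed as a percentage of untreated cells.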

In data set [3] the test system is HUVEC. Kind of data set: Antiangiogenic activity against HUVEC assessed as inhibition of capillary-like tube formation at 30 ug/ml after 15 hrs by Matrigel assay relative to control. The data set is classed as functional. To be noted: Homo sapiens. A digest of the protocol:
as §1

Data set [4] concerns HUVEC. Kind of data set: Antiangiogenic activity against HUVEC assessed as inhibition of capillary-like tube formation at 3 to 30 ug/ml after 15 hrs by Matrigel assay relative to control. The data set is classed as functional, cell-based. To be noted: Homo sapiens. Summed up: as §1
The subject of data set [5] is HUVEC. In words: Cytotoxicity against HUVEC at 3 to 30 ug/ml by LDH release assay. Conditions: human. The format is cell-based. In general terms: LDH in the medium is a marker of cell lysis.

For the molecule `COC(=O)[C@@]1(C)CCC[C@@]2(C)[C@H]1CC(=O)[C@H]1[C@@H](C)/C(=C/C(=O)N(C)CCO)CC[C@@H]12`, the inhibition (in general, the share of the control response that was lost under treatment) in data set [1] is “Active”. The Activity result in data set [2] is “Non-toxic”.
For `COC(=O)[C@]1(C)[C@@H]2CC[C@H]3[C@@H](C)/C(=C/C(=O)N(C)CCO)CC[C@@H]3[C@@]2(C)CC[C@@H]1O`, the inhibition result in data set [1] was “Active”. Moreover, the Activity entry in data set [2] is “Non-toxic”.
Turning to `COC(=O)[C@@]1(C)[C@@H](OC(C)=O)CC[C@@]2(C)[C@H]1[C@@H](O)C(=O)[C@H]1[C@@H](C)/C(=C/C(=O)N(C)CCO)CC[C@@H]12`, in data set [1], the inhibition result was “Active”. The Activity result in data set [2] was “Non-toxic”.
Turning to `COC(=O)[C@@]1(C)[C@@H](OC(C)=O)CC[C@@]2(C)[C@H]1CC(=O)[C@H]1[C@@H](C)/C(=C/C(=O)N(C)CCO)CC[C@@H]12`, in data set [3], the inhibition at 30 µg/mL came out at 4.5%. Besides, the inhibition entry in data set [4] is “Active”. For the same molecule, the Activity entry is recorded as “Toxic” in data set [5] and “Non-toxic” in data set [2]. Also, the inhibition at 3 µg/mL in data set [1] came to 42%.
Regarding `COC(=O)[C@@]1(C)CCC[C@@]2(C)[C@H]1[C@@H](O)C(=O)[C@H]1[C@@H](C)/C(=C/C(=O)N(C)CCO)CC[C@@H]12`, the inhibition result in data set [1] was “Active”. In addition, the Activity entry in data set [2] was “Non-toxic”.
For `COC(=O)[C@]1(C)[C@@H]2CC(=O)[C@H]3[C@@H](C)/C(=C/C(=O)N(C)CCO)CC[C@@H]3[C@@]2(C)CC[C@@H]1O`, in that order: “Active” and “Non-toxic”.
Turning to `COc1cc(/C=C/C(=O)CC(=O)/C=C/c2ccc(O)c(OC)c2)ccc1O` [CURCUMIN], the inhibition at 3 µg/mL in data set [1] stood at 45%.
